Laboratory results as given in ChEMBL document CHEMBL1137788, “Potential neuroprotective drugs in cerebral ischemia: new saturated and polyunsaturated lipids coupled to hydrophilic moieties: synthesis and biological activity” (J Med Chem, 2009).
The source made the active and inactive calls. The calls are words filed in the database; no cut-off is given here.

How the values were obtained:
HT-22 [1] = assay: Neuroprotective effect against iodoacetic acid-induced ischemia in mouse HT22 cells assessed as cell survival at 1 to 10 uM treated simultaneously with iodoacetic acid for 2 hrs followed by incubation in fresh medium containing drug alone for 20 hrs measured after 4 hrs by MTT assay; type: functional
How it was run: (§1)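 HT22 cells were seeded at 5 × 10³ per well and moved next day to DMEM with 7.5% dialyzed FCS. They were exposed to 20 μM iodoacetic acid plus graded compound doses for 2 h, then given fresh IAA-free medium containing compound for 20 h. MTT was added for 4 h at 37 °C and absorbance read at 570 nm.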

HT-22 [2] = assay: Neuroprotective effect against glutamate-induced neuronal cell death in mouse HT22 cells assessed as cell survival at 1 to 10 uM treated simultaneously with glutamate after 24 hrs by MTT assay; type: functional
How it was run: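 Mouse HT22 hippocampal cells grown in DMEM/10% FCS, seeded 5 × 10³ cells/well. Next day medium changed to DMEM with 7.5% dialyzed FCS and cells given analogue doses together with 5 mM glutamate for 24 h. Medium then replaced with 2.5 μg/mL MTT for 4 h at 37 °C and solubilized in 50% DMF/20% SDS (pH 4.7). A570 read next day. Maximal % survival at best dose reported.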

HT-22 [3] = assay: Neuroprotective effect against iodoacetic acid-induced ischemia in mouse HT22 cells treated simultaneously with iodoacetic acid for 2 hrs followed by incubation in fresh medium containing drug alone for 20 hrs measured after 4 hrs by MTT assay; type: functional, cell-based; how it was run: as §1
[4] = Cytotoxicity against mouse HT22 cells at 10 uM after 24 hrs by MTT assay; type: cell-based; conditions: ht-22, 24 h
How it was run: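 HT22 cells grown in DMEM with 10% FCS were seeded at 5 × 10³ cells per well. The medium was switched to DMEM with 7.5% dialyzed FCS and cells were exposed to 10 μM compound alone. Viability was read after 24 h by MTT (2.5 μg/mL, 4 h at 37 °C, solubilized in DMF/SDS pH 4.7) at 570 nm.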

HT-22 [5] = assay: Activation of ERK phosphorylation in mouse HT22 cells at 10 uM treated simultaneously with iodoacetic acid for 2 hrs followed by 2 hrs of recovery in presence of drug alone by immunoblot analysis; type: cell-based
How it was run: (§2)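 HT22 cells, plated at the same density as for the death assays, were given 10 μM compound with or without 20 μM IAA for 2 h, then allowed 2 h of recovery with compound present. Cells were washed in PBS and lysed in SDS sample buffer with Na3VO4 and PMSF. Lysates were run on 10% gels and immunoblotted for phospho and total ERK, JNK, p38, c-Jun and MAPKAPK2.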

Brain = assay: Neuroprotective effect against glutamate-induced injury in rat brain slices at 10 uM treated 1 hr prior to and during glutamate challenge by 2, 3, 5-triphenyl tetrazolium chloride staining method; type: functional, tissue-based
How it was run: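 Rat cortical slices were cultured with compound for 1 h before and during injury with 1 mM glutamate. Slice viability was assessed by TTC staining, n=6, mean ± SD.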

[6] = molecular target: T1, MAP kinase p38 (Mus musculus) (UniProt P47811+O08911+Q9WUI1+Q9Z1B7); assay: Inhibition of p38 MAPK activation in mouse HT22 cells at 10 uM treated simultaneously with iodoacetic acid for 2 hrs followed by 2 hrs of recovery in presence of drug alone by immunoblot analysis; type: cell-based; conditions: HT-22; how it was run: as §2
HT-22 [7] = assay: Inhibition of JNK activation in mouse HT22 cells at 10 uM treated simultaneously with iodoacetic acid for 2 hrs followed by 2 hrs of recovery in presence of drug alone by immunoblot analysis; type: cell-based; how it was run: as §2
[8] = molecular target: T1, MAP kinase p38 (Mus musculus); assay: Inhibition of p38 MAPK activation in mouse HT22 cells assessed as MAPKAPK2 phosphorylation at 10 uM treated simultaneously with iodoacetic acid for 2 hrs followed by 2 hrs of recovery in presence of drug alone by immunoblot analysis; type: cell-based; conditions: HT-22; how it was run: as §2
HT-22 [9] = assay: Inhibition of JNK activation in mouse HT22 cells assessed as c-jun phosphorylation at 10 uM treated simultaneously with iodoacetic acid for 2 hrs followed by 2 hrs of recovery in presence of drug alone by immunoblot analysis; type: cell-based; how it was run: as §2

Row | SMILES | %max (HT-22 [1]) [%] | %max (HT-22 [2]) [%] | EC50 (HT-22 [3]) [µM] | Activity [4] [%] | Activity (HT-22 [5]) | Activity (Brain) | Activity [6] | Activity (HT-22 [7]) | Activity [8] | Activity (HT-22 [9])
1 | CCOC(=O)C(CO)NC(=O)C=C(C)/C=C/C=C(C)/C=C/C1=C(C)CCCC1(C)C (stereo not drawn) | 45 | 14 | 11.6 | 15 | inactive |  |  |  |  | 
2 | CCCCCCCCCCCCCCCCCC(=O)NC(CO)P(=O)(O)O (stereo not drawn) | 74 | 20 | 2.1 | 50 | inactive |  |  |  |  | 
3 | CCCCCCCCCCCCCCCCCC(=O)NC(CO)C(=O)O (stereo not drawn) | 65 | 16 | 3.2 | 28 | inactive | Active |  |  |  | 
4 | CC1=C(/C=C/C(C)=C/C=C/C(C)=C/C(=O)NC(CO)C(=O)O)C(C)(C)CCC1 (stereo not drawn) | 63 | 16 | 4.1 | 20 | inactive |  |  |  |  | 
5 | CCCCC/C=C\C/C=C\CCCCCCCC(=O)NCCCCCC(=O)OCC(O)C1OC(=O)C(O)=C1O (stereo not drawn) | 55 | 32 | 6.4 | 19 | inactive |  |  |  |  | 
6 | CCCCCCCCCCCCCCCCCC(=O)NCCCCCC(=O)OCC(O)C1OC(=O)C(OCc2ccccc2)=C1OCc1ccccc1 (stereo not drawn) | 68 | 19 | 2.5 | 48 | inactive |  |  |  |  | 
7 | CCOC(=O)C(CO)NC(=O)/C=C(C)/C=C/C1(O)C(C)=CC(=O)CC1(C)C (stereo not drawn) | 39 | 21 | 13.6 | 1 | inactive |  |  |  |  | 
8 | CCCCCCCCCCCCCCCCCC(=O)NCCCCCC(=O)OCC(O)C1OC(=O)C(O)=C1O (stereo not drawn) | 92 | 65 | 1.8 | 40 | inactive |  |  |  |  | 
9 | CCCCC/C=C/C/C=C/CCCCCCCC(=O)NC(C(=O)OCC)c1nnn[nH]1 (stereo not drawn) | 41 | 8 | 11.3 | 4 | inactive |  |  |  |  | 
10 | O=c1c(O)c(-c2ccc(O)c(O)c2)oc2cc(O)ccc12 [FISETIN] | 95 |  | 2.8 | 15 | inactive |  |  |  |  | 
11 | CCOC(=O)C(CO)NC(=O)[C@@]1(C)CCC[C@@]2(C)C1CC=C1C=C(C(C)C)CC[C@H]12 (stereo partly drawn) | 85 | 55 | 1.05 | 25 | inactive |  | Active | Active | Active | Active
12 | CCCCCCCCCCCCCCCCCC(=O)NC(CO)C(=O)OCC (stereo not drawn) | 56 | 16 | 9.8 | 53 | inactive |  |  |  |  | 
13 | CCCCCCCCCCCCCCCCCC(=O)NC(CO)P(=O)(OC)OC (stereo not drawn) | 64 | 17 | 4.1 | 11 | inactive |  |  |  |  | 
14 | CC1=CC(=O)CC(C)(C)C1(O)/C=C/C(C)=C/C(=O)NC(CO)C(=O)O (stereo not drawn) | 70 | 14 | 2.7 | 40 | inactive |  |  |  |  | 
15 | CCCCC/C=C/C/C=C/CCCCCCCC(=O)NCCCCCC(=O)OCC(O)C1OC(=O)C(OCc2ccccc2)=C1OCc1ccccc1 (stereo not drawn) | 59 | 13 | 8.2 | 7 | inactive |  |  |  |  | 
16 | CC(C)C1=CC2=CCC3[C@](C)(CCC[C@]3(C)C(=O)NC(CO)C(=O)O)[C@@H]2CC1 (stereo partly drawn) | 27 | 10 |  | 26 | inactive |  |  |  |  | 
